Results reported in ChEMBL document CHEMBL4477235, “Evolution of a Novel, Orally Bioavailable Series of PI3Kδ Inhibitors from an Inhaled Lead for the Treatment of Respiratory Disease” (J Med Chem, 2016).
In brackets after ≈: the same amount, converted by molar mass.

How the values were obtained:
Homo sapiens [1] = organism: Homo sapiens; experiment: Selectivity ratio of IC50 for PI3Kalpha (unknown origin) to IC50 for PI3Kdelta (unknown origin)
Procedure, shortened: (§1)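 Ratio of each isoform's HTRF IC50 to the PI3Kδ HTRF IC50. Enzymes were preincubated 15 min with 4-fold compound dilutions in HEPES pH 7.0, MgCl2, DTT buffer. […] PIP2 was 5 µM for δ and 8 µM for α/β/γ. 60 min reaction, then EDTA quench with GRP-1 PH domain/APC/Eu detection. Four-parameter fit.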

Homo sapiens [2] = organism: Homo sapiens; experiment: Selectivity ratio of IC50 for PI3Kbeta (unknown origin) to IC50 for PI3Kdelta (unknown origin); procedure, shortened: as §1
Homo sapiens [3] = organism: Homo sapiens; experiment: Selectivity ratio of IC50 for PI3Kgamma (unknown origin) to IC50 for PI3Kdelta (unknown origin); procedure, shortened: as §1
[4] = molecular target: T1, Phosphatidylinositol 4,5-bisphosphate 3-kinase catalytic subunit delta isoform (Homo sapiens, UniProt O00329)
T1 sequence (O00329 whole entry): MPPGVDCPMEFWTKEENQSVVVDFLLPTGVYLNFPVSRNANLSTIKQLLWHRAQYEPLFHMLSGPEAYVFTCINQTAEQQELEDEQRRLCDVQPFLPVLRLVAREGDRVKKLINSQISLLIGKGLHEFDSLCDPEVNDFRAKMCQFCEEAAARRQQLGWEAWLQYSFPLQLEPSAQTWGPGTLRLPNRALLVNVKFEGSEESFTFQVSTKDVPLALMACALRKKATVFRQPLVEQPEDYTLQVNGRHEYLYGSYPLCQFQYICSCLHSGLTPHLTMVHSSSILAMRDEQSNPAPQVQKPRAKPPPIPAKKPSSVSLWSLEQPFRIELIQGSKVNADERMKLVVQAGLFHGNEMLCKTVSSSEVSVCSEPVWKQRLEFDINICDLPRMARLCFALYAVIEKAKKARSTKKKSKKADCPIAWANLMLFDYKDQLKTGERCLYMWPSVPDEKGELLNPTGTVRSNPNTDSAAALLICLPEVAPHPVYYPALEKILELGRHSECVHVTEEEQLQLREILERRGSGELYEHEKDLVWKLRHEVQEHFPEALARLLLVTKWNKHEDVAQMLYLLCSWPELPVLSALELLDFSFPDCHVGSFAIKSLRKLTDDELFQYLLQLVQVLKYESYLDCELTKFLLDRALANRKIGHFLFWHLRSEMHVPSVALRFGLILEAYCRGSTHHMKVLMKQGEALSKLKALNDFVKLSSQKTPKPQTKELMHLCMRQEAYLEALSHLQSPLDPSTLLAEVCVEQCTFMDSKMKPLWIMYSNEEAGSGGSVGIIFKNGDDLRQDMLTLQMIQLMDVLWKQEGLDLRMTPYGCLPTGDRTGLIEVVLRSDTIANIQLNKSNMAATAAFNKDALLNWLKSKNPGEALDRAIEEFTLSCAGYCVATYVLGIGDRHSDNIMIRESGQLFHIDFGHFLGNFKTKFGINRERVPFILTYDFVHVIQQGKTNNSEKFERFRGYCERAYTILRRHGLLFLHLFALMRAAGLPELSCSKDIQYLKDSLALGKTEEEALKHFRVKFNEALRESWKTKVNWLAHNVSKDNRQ

[5] = Clearance in rat liver microsomes at 0.5 uM measured up to 30 mins by LC-MS/MS analysis; type: ADME, Microsome; settings: 0.5 h
Procedure, shortened: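 Rat liver microsomes (0.5 mg protein/mL) prewarmed 10 min at 37 °C, started with NADPH regeneration system. Final compound 0.5 μM. Sampled at 0, 3, 6, 12 and 30 min into acetonitrile with internal standard. Peak area ratios by LC–MS/MS fitted to log-linear decline. Clearance scaled by protein concentration, incubation volume and 52.5 mg microsomal protein/g liver.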

[6] = Clearance in mouse liver microsomes at 0.5 uM measured up to 30 mins by LC-MS/MS analysis; type: ADME, Microsome; settings: 0.5 h
[7] = Clearance in human liver microsomes at 0.5 uM measured up to 30 mins by LC-MS/MS analysis; type: ADME, Microsome; settings: 0.5 h
[8] = AUC(infinity) in Sprague-Dawley rat at 3 mg/kg, po measured up to 7 hrs by LC-MS/MS analysis; type: ADME, organism-based; set-up: dose 3 mg/kg, time infinity, route oral; settings: in vivo
Procedure, shortened: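 Male Sprague Dawley rats (n = 2/route), oral dose in DMSO/PEG200/water (5:45:50 v/v/v) at 6 mL/kg. Serial tail-vein bleeds over 0–7 h. Parent compound quantified by LC–MS/MS. Parameters from noncompartmental analysis.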

[9] = Half life in Sprague-Dawley rat at 1 mg/kg, iv by LC-MS/MS analysis; type: ADME, organism-based; settings: in vivo
Procedure, shortened: (§2)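 Male Sprague Dawley rats (n = 2/route), intravenous dose as a solution in DMSO/PEG200/water (5:45:50 v/v/v) at 2 mL/kg. Serial tail-vein blood sampling over 0–7 h. LC–MS/MS quantification of parent. Noncompartmental analysis.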

[10] = Clearance in Sprague-Dawley rat at 1 mg/kg, iv measured up to 7 hrs by LC-MS/MS analysis; type: ADME, organism-based; settings: in vivo; procedure, shortened: as §2
[11] = Oral bioavailability in Sprague-Dawley rat at 3 mg/kg measured up to 7 hrs by LC-MS/MS analysis; type: ADME, organism-based; settings: in vivo; for F: 7 h
Procedure, shortened: (§3)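 Male Sprague Dawley rats, n = 2 per route, were dosed discretely at 3 mg/kg orally or 1 mg/kg intravenously. The dosing solution was DMSO/PEG200/water (5:45:50 v/v/v). Serial tail-vein blood samples were taken over 0–7 h, and parent compound was quantified by LC–MS/MS. Parameters were estimated by noncompartmental analysis.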

[12] = Volume of distribution at steady state in Sprague-Dawley rat at 3 mg/kg, po or 1 mg/kg, iv measured up to 7 hrs by LC-MS/MS analysis; type: ADME, organism-based; settings: in vivo, read-out: Vdss; procedure, shortened: as §3
Albumin = Albumin (Homo sapiens, UniProt P02768); experiment: Binding affinity to human serum albumin by HPLC analysis; type: ADME; settings: read-out: PB (converted)
[13] = Kinetic solubility in phosphate buffered saline at pH 7.4 after 1 hr by chemiluminescent nitrogen detection method; type: physicochemical; settings: read-out: Kinetic_solubility
Procedure, shortened: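 The sample was then filtered, and the filtrate was quantified by calibrated flow-injection chemiluminescent nitrogen detection. Standard error was ±30 µM, and the upper limit was 500 µM from the 10 mM stock.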

[14] = Cmax in Sprague-Dawley rat at 3 mg/kg, po measured up to 7 hrs by LC-MS/MS analysis; type: ADME, organism-based; set-up: dose 3 mg/kg, route oral; settings: in vivo
[15] = Lipophilicity, log D of compound at pH 7.4 by chromatographic method; type: physicochemical; settings: buffer
[16] = molecular target: Phosphatidylinositol 4,5-bisphosphate 3-kinase catalytic subunit alpha isoform (Homo sapiens, UniProt P42336); experiment: Inhibition of PI3Kalpha (unknown origin) using PIP2 as substrate preincubated for 15 mins followed by substrate addition measured after 60 mins in presence of biotin-labeled PIP3 by HTRF assay
Procedure, shortened: (§4)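 HTRF kinase assay in 50 mM HEPES pH 7.0, 150 mM NaCl, 10 mM MgCl₂, 1 mM DTT. Enzyme preincubated 15 min with 4-fold serially diluted compound. […] Quenched after 60 min with EDTA plus GRP-1 PH domain/streptavidin-APC/Eu-antiGST detection, then equilibrated 60 min in the dark. Data normalized to no-compound and no-enzyme controls. IC50 from four-parameter fit.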

[17] = molecular target: Phosphatidylinositol 4,5-bisphosphate 3-kinase catalytic subunit beta isoform (Homo sapiens, UniProt P42338); experiment: Inhibition of PI3Kbeta (unknown origin) using PIP2 as substrate preincubated for 15 mins followed by substrate addition measured after 60 mins in presence of biotin-labeled PIP3 by HTRF assay; procedure, shortened: as §4
[18] = molecular target: Phosphatidylinositol 4,5-bisphosphate 3-kinase catalytic subunit gamma isoform (Homo sapiens, UniProt P48736); experiment: Inhibition of PI3Kgamma (unknown origin) using PIP2 as substrate preincubated for 15 mins followed by substrate addition measured after 60 mins in presence of biotin-labeled PIP3 by HTRF assay; procedure, shortened: as §4
[19] = molecular target: Phosphatidylinositol 4,5-bisphosphate 3-kinase catalytic subunit delta isoform (Homo sapiens) (UniProt O00329); experiment: Ratio of IC50 for PI3Kdelta in human PBMC to IC50 for PI3Kdelta (unknown origin)
[20] = AUC (0 to t) in Sprague-Dawley rat at 3 mg/kg, po measured up to 7 hrs by LC-MS/MS analysis; type: ADME, organism-based; set-up: dose 3 mg/kg, time < 7 hr, route oral; settings: in vivo
Procedure, shortened: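 Male Sprague Dawley rats were given a single oral dose of 3 mg/kg in DMSO/PEG200/water (5:45:50 v/v/v) at 6 mL/kg, with n = 2 per route. Blood was sampled serially from the tail vein over 0–7 h. Parent compound was quantified by LC–MS/MS, and parameters were derived by noncompartmental analysis.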

[21] = molecular target: T1, Phosphatidylinositol 4,5-bisphosphate 3-kinase catalytic subunit delta isoform; remark: listed apart in the source

Sequence of Albumin (P02768 whole entry): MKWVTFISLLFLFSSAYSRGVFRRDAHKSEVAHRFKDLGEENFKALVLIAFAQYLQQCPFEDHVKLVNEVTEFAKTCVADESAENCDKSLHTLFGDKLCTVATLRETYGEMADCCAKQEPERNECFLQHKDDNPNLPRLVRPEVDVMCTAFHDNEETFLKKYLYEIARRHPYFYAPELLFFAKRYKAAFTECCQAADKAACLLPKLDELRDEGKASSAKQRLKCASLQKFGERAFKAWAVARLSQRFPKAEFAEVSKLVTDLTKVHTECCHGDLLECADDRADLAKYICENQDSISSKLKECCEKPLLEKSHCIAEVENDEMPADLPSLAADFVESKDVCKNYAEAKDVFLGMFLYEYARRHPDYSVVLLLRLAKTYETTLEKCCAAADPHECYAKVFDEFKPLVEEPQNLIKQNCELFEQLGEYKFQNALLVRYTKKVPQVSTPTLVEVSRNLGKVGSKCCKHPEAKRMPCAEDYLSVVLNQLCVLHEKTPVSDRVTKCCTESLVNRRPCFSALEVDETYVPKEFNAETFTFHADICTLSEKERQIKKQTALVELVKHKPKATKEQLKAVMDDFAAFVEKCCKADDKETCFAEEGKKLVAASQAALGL
Sequence of Phosphatidylinositol 4,5-bisphosphate 3-kinase catalytic subunit gamma isoform (P48736 whole entry, canonical isoform): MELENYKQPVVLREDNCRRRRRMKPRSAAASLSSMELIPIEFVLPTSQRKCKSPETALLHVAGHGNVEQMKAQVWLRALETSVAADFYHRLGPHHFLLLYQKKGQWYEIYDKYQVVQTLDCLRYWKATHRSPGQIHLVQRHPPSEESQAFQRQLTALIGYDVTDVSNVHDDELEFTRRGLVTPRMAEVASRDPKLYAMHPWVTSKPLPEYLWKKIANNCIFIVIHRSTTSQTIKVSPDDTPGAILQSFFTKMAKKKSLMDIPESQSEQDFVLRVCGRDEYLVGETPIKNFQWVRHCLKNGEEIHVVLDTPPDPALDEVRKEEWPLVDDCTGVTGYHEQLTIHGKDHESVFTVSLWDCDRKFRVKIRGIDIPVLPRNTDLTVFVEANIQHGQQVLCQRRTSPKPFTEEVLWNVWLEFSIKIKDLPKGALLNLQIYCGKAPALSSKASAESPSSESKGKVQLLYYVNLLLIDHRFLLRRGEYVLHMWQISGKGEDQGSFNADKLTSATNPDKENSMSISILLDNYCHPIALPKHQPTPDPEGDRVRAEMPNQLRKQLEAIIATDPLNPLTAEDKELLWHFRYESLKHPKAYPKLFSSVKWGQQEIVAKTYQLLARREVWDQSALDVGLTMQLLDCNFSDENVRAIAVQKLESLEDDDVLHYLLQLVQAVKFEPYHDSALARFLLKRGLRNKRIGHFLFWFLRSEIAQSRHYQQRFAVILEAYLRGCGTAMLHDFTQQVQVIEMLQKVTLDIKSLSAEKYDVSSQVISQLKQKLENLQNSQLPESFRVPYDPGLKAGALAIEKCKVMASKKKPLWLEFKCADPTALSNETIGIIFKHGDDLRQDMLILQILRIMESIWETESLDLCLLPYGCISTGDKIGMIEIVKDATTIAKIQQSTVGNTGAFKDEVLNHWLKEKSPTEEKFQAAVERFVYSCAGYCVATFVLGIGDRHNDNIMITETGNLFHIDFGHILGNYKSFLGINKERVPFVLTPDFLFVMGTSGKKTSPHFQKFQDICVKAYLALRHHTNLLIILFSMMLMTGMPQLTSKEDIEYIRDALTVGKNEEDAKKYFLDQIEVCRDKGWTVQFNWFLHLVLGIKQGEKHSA
Sequence of Phosphatidylinositol 4,5-bisphosphate 3-kinase catalytic subunit alpha isoform (P42336 whole entry, the tested form may be a part, canonical isoform): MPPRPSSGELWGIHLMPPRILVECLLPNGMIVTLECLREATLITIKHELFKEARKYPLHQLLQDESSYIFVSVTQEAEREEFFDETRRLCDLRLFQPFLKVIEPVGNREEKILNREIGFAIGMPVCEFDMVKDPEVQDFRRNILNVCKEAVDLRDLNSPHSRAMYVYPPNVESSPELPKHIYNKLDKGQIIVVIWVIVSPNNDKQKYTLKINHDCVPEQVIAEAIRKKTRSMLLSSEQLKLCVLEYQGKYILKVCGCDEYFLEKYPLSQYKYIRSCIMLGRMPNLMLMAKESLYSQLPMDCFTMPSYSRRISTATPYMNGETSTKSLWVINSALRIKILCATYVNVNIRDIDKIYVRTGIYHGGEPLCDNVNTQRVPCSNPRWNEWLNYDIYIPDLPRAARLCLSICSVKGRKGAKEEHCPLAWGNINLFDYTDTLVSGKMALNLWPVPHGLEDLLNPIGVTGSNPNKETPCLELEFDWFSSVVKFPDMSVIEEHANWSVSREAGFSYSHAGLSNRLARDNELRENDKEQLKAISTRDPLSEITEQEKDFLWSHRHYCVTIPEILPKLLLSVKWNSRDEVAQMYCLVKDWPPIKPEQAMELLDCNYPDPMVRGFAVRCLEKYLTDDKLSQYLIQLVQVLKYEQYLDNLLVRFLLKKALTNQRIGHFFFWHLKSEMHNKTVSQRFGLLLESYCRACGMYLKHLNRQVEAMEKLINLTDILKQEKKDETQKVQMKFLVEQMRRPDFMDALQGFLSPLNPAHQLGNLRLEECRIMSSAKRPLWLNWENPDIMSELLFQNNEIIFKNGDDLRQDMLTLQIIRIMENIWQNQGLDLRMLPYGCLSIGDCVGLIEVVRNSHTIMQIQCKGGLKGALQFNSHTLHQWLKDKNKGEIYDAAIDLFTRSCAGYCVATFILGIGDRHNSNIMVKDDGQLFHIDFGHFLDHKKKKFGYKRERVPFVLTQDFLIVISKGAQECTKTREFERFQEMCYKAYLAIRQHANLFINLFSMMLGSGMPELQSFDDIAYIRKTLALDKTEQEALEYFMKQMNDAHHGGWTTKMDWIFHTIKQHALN
Sequence of Phosphatidylinositol 4,5-bisphosphate 3-kinase catalytic subunit beta isoform (P42338 whole entry, canonical isoform): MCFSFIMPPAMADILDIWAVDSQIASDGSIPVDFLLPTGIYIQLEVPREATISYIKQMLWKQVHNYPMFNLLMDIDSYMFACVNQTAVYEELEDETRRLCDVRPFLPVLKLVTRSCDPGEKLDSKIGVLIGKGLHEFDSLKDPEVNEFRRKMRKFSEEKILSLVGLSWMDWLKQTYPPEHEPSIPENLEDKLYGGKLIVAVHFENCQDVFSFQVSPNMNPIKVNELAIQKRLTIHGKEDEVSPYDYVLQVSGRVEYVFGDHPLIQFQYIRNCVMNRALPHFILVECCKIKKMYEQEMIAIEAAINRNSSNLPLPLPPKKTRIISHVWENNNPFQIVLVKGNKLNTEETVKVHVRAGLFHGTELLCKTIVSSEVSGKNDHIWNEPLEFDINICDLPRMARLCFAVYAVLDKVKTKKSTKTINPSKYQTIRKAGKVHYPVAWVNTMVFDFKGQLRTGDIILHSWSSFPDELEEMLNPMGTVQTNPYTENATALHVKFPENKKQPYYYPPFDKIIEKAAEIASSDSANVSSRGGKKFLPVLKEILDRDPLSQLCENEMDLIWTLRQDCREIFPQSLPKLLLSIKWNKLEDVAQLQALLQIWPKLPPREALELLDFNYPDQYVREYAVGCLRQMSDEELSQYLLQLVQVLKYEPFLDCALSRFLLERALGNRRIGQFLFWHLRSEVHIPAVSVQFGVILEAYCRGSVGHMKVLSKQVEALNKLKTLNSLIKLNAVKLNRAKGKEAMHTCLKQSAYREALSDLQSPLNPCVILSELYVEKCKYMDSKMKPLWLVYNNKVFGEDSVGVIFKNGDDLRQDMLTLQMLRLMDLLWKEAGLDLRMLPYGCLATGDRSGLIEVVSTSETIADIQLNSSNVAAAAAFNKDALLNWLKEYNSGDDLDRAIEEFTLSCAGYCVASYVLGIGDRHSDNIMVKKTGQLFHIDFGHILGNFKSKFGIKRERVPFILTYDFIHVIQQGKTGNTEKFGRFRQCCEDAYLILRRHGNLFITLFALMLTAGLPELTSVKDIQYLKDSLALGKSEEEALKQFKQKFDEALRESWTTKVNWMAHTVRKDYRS

Row | Structure (SMILES) | Ratio IC50 (Homo sapiens [1]) | Ratio IC50 (Homo sapiens [2]) | Ratio IC50 (Homo sapiens [3]) | IC50 [4] | CLH [5] | CLH [6] | CLH [7] | half-life [9] | Vd [12] | fraction unbound (Albumin) | solubility kinetic at 1 h [13] | chromatographic logD [15] | also measured
1 | COc1ncc(-c2cc3c(c(NC(=O)c4csc(C)n4)c2)COC3)cc1NS(C)(=O)=O | 50 | 63 | 25 | 7.94 nM |  |  |  |  |  |  |  |  | 
2 | COc1ncc(-c2cc3c(c(NC(C)=O)c2)COC3)cc1NS(C)(=O)=O | 4 | 13 | 13 | 398 nM |  |  |  |  |  |  |  |  | 
3 | COc1ncc(-c2cc(-c3ncc(CN4C[C@@H](C)O[C@@H](C)C4)o3)c3cn[nH]c3c2)cc1NS(C)(=O)=O |  |  |  |  | 1.9 mL/min/g | 5.9 mL/min/g | 3.2 mL/min/g | 2.6 h | 3.5 L/kg | 0.1 | 182 µg/mL (≈ 355 µM) | 3.3 | AUC(0-inf) ([8]; Sprague-Dawley): < 24 ng·h/mL; clearance [10]: 50 mL/min/kg; bioavailability ([11]; Sprague-Dawley): < 2%; Cmax [14]: < 2 ng/mL
4 | COc1ncc(-c2ccc3cn[nH]c3c2)cc1NS(C)(=O)=O |  |  |  |  |  |  |  |  |  |  | 31 µg/mL (≈ 97.4 µM) | 2.6 | IC50 [16]: 7940 nM; IC50 [17]: 7940 nM; IC50 [18]: 2510 nM
5 | COc1ncc(-c2cc3c(c(NC(=O)c4cccc(C)n4)c2)COC3)cc1NS(C)(=O)=O | 50 | 126 | 25 | 5.01 nM | 1.2 mL/min/g | 1.4 mL/min/g | < 0.5 mL/min/g | 3.4 h | 1.6 L/kg | 0.07 | 50 µg/mL (≈ 110 µM) |  | F [11]: 1.5%; Ratio IC50 [19]: > 10; AUCt [20]: 42 ng·h/mL; IC50 [21]: 200 nM
6 | COc1ncc(-c2ccc3c(c2)COC3)cc1NS(C)(=O)=O | 5 | 2.5 | 4 | 794 nM |  |  |  |  |  |  | 92 µg/mL (≈ 287 µM) | 3.5 | IC50 [16]: 3980 nM; IC50 [17]: 2000 nM; IC50 [18]: 3160 nM
7 | COc1ncc(-c2cc(NC(=O)c3csc(C)n3)c3cn[nH]c3c2)cc1NS(C)(=O)=O | 63 | 63 | 16 |  |  |  |  |  |  |  |  |  | 
8 | COc1ncc(-c2cc3c(c(-c4nnc(C)o4)c2)COC3)cc1NS(C)(=O)=O | 5 | 13 | 5 | 20 nM | < 0.5 mL/min/g | 1 mL/min/g | < 0.5 mL/min/g | 0.9 h | 0.5 L/kg | 0.1 | 195 µg/mL (≈ 485 µM) |  | AUC ([8]; 7 h): 1370 ng·h/mL; F [11]: 56%; Ratio IC50 [19]: > 10; IC50 [21]: 200 nM
9 | COc1ncc(-c2cc3c(c(-c4ccccn4)c2)COC3)cc1NS(C)(=O)=O | 10 | 20 | 6 | 63.1 nM |  |  |  |  |  |  |  |  | 
